Test results from ChEMBL document CHEMBL1138871, “Synthesis and HIV-integrase strand transfer inhibition activity of 7-hydroxy[1,3]thiazolo[5,4-b]pyridin-5(4H)-ones” (Bioorg Med Chem Lett, 2006).

Experiment: Inhibition of recombinant HIV integrase strand transfer activity
Set-up: species or system Human immunodeficiency virus
Method in brief: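 Recombinant integrase (2 µM) prebound to biotinylated donor DNA (0.66 µM) on streptavidin SPA beads, 5 min 37 °C in 25 mM MOPS pH 7.2, 23 mM NaCl, 10 mM MgCl₂, 10 mM DTT, 10% DMSO. Beads washed and resuspended to 570 nM integrase. Compound (6.7% DMSO final) preincubated 60 min 37 °C. Then [³H] target DNA at 7 nM final added, run 25–45 min 37 °C, EDTA-quenched, read by SPA. Means ± SE.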

| SMILES | IC50 |
| --- | --- |
| COc1ccc(-n2c(=O)c(C(=O)NCc3ccc(F)cc3)c(O)c3ncsc32)cc1 | 1 µM |
| Cn1c(=O)c(C(=O)NCc2ccc(Cl)cc2)c(O)c2ncsc21 | 2.1 µM |
| COC(=O)c1c(O)c2ncsc2n(Cc2ccc(OC)cc2)c1=O | 4.2 µM |
| COC(=O)c1c(O)c2ncsc2n(C)c1=O | > 500 µM |
| COC(=O)c1c(O)c2ncsc2n(-c2ccc(OC)cc2)c1=O | > 500 µM |
| CCn1c(=O)c(C(=O)OC)c(O)c2ncsc21 | 1.23 µM |
| COC(=O)c1c(O)c2ncsc2n(C(C)C)c1=O | 11 µM |
| COC(=O)c1c(O)c2ncsc2n(-c2cccc(SC)c2)c1=O | > 500 µM |
| O=C(NCc1ccc(F)cc1)c1c(O)c2ncsc2n(-c2ccccc2)c1=O | 0.4 µM |
| COC(=O)c1c(O)c2ncsc2n(-c2cccc([N+](=O)[O-])c2)c1=O | > 500 µM |
| O=C(NCc1ccc(F)cc1)c1c(O)c2nc(Cc3ccc(F)cc3)sc2n(-c2ccccc2)c1=O | 4 µM |
| COC(=O)c1c(O)c2ncsc2n(-c2ccccc2)c1=O | > 500 µM |
| COC(=O)c1c(O)c2ncsc2[nH]c1=O | > 500 µM |
| O=C(NCc1ccc(F)cc1)c1c(O)c2ncsc2n(-c2cccc([N+](=O)[O-])c2)c1=O | 17 µM |
| CS(=O)(=O)c1cccc(-n2c(=O)c(C(=O)NCc3ccc(F)cc3)c(O)c3ncsc32)c1 | 0.93 µM |
| O=C(NCc1ccc(F)cc1)c1c(O)c2ncsc2n(-c2cccc(C(F)(F)F)c2)c1=O | 7 µM |
| COC(=O)c1c(O)c2nc(Cc3ccc(F)cc3)sc2n(-c2ccccc2)c1=O | 282 µM |
| CCn1c(=O)c(C(=O)NCc2ccc(F)cc2)c(O)c2ncsc21 | 0.03 µM |
| O=C(NCc1ccc(F)cc1)c1c(O)c2ncsc2[nH]c1=O | 1.5 µM |
| COc1ccc(Cn2c(=O)c(C(=O)NCc3ccc(F)cc3)c(O)c3ncsc32)cc1 | 4 µM |
| COC(=O)c1c(O)c2ncsc2n(-c2cccc(C(F)(F)F)c2)c1=O | > 500 µM |
| COC(=O)c1c(O)c2nc(Cc3ccc(F)cc3)sc2n(C)c1=O | 35 µM |
| Cn1c(=O)c(C(=O)NCc2ccc(F)cc2)c(O)c2ncsc21 | 0.7 µM |
| CC(C)n1c(=O)c(C(=O)NCc2ccc(F)cc2)c(O)c2ncsc21 | 0.19 µM |
| CSc1cccc(-n2c(=O)c(C(=O)NCc3ccc(F)cc3)c(O)c3ncsc32)c1 | 7 µM |
| Cn1c(=O)c(C(=O)NCc2ccc(F)cc2)c(O)c2nc(Cc3ccc(F)cc3)sc21 | 151 µM |
| C[S+]([O-])c1cccc(-n2c(=O)c(C(=O)NCc3ccc(F)cc3)c(O)c3ncsc32)c1 (stereo not drawn) | 2 µM |
| O=C(/C=C(\O)c1nc[nH]n1)c1ccc(Cc2ccc(F)cc2)o1 [S-1360] | 0.16 µM |
